# High-throughput results as filed in PubChem BioAssay.
# Scp1 inh = Scp-1 phosphatase inhibitors, primary screen, biochemical, colorimetric, uHTS; Recombinant Scp1, phosphopeptide, malachite green phosphate absorbance; inhibition, % at 20 µM; 340,000 tested, 0.88% active; AID 493091, 2011;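 active = inhibition above about 50% at 20 µM, limit read from the data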;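 note: plate controls were DMSO wells with enzyme for no effect and wells lacking enzyme for full effect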
# Target sequence (Q9GZU7 76-261 limits assumed): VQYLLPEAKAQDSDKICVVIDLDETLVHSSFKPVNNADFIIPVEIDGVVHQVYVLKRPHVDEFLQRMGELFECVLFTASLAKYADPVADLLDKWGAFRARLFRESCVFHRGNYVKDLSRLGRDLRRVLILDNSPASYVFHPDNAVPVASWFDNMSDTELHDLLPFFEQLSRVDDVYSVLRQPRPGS
#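 assay system = SCP-1 phosphatase catalytic domain, residues 76-261 | buffer or medium = 50 mM Tris acetate pH 5.5, 0.005% Tween-20, 10 mM MgCl2 | incubation = enzyme reaction 45 min at room temperature, colour 5 min, stabilisation 30 min | signal = Phosphate-binding colour reagent, absorbance read at 630 nm | measure = % inhibition at 20 µM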
# LMPTP block = LMPTP phosphatase inhibitors, primary screen, biochemical, fluorescence intensity, uHTS; inhibition, % at 20 µM; Low molecular weight phosphotyrosine protein phosphatase (Homo sapiens), P24666; recombinant LMPTP-A, OMFP fluorogenic substrate; 360,000 tested, 0.22% active; AID 651560, 2012;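 active = compounds that cut the enzyme signal by at least half of the control window in the single-dose screen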;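 note: plate controls were DMSO wells with enzyme plus substrate for no effect and substrate without enzyme for full effect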
# Target sequence (P24666 whole entry, looked up): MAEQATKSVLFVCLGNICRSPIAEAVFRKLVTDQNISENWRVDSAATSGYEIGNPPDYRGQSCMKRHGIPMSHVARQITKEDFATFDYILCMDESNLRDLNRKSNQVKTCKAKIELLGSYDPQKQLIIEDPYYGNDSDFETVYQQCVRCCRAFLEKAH
#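 Test system: LMPTP-A phosphatase enzyme; input: 0.625 nM LMPTP-A final; reagent: OMFP substrate, 400 µM final; compound dosing: 20 µM single dose, 3% DMSO; incubation: 50 min dark incubation at room temperature; measured by: endpoint fluorescence intensity from OMFP dephosphorylation; measure: % inhibition relative to no-enzyme and uninhibited control wells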
# DNMT1 inh = human DNMT1 methyltransferase inhibitors, primary screen, biochemical, molecular beacon, fluorescence, HinP1I cleavage, uHTS; DNA (cytosine-5)-methyltransferase 1 (Homo sapiens), P26358; inhibition (reported as % activation of signal), % at 10 µM; 360,000 tested, 0.83% active; AID 588458, 2011; in the data active = inhibition above about 50%
# SUMO1-SIM PPI = modulators of SUMO1 protein-protein interactions, primary screen, biochemical, uHTS; Small ubiquitin-related modifier 1 (Homo sapiens), P63165; SUMO1 binding to a labelled peptide, TR-FRET, 1 h; inhibition, % at 20 µM; 360,000 tested, 0.33% active; AID 602429, 2012; in the data active = inhibition above about 37%
# Target sequence (P63165 whole entry, looked up): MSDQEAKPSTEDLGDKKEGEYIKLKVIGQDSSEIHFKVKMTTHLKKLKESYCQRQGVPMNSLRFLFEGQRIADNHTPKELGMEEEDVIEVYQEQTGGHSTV
# UBC9 SUMO inh = inhibitors of in vitro SUMOylation cascade, primary screen, biochemical, HTRF, uHTS. SUMO-conjugating enzyme UBC9 (Homo sapiens), P63279. HTRF SUMOylation assay, SAE1/SAE2 + UBC9. inhibition, % at 35 µM. 290,000 tested, 0.36% active; in the data active = inhibition above about 50%, passing the limit was not always enough
# Target sequence (P63279 whole entry, looked up): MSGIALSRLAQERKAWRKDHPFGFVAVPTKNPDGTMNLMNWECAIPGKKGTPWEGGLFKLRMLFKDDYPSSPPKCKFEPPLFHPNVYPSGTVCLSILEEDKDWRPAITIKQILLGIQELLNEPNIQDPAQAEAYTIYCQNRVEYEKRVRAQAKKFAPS
# STEP block = STEP phosphatase inhibitors, primary screen, biochemical, fluorescence intensity, uHTS; AID 588621, 2011; inhibition, % at 20 µM; recombinant STEP, OMFP fluorogenic substrate; 360,000 tested, 0.25% active; Tyrosine-protein phosphatase non-receptor type 5 (Homo sapiens), P54829;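 active = inhibition at 20 µM, scaled per plate between control wells, above about 37%, limit read from the data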;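 note: 0% = DMSO with enzyme and substrate and 100% = substrate only without enzyme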
#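 System: isolated STEP enzyme; schedule: 20 min enzyme reaction at room temperature, protected from light; medium: Bis-Tris buffer pH 6.0, 2.5 mM DTT, 0.005% Tween 20; signal: fluorescence, 480/540 nm; dosing: single compound dose of 20 µM, 1% DMSO final; also added: OMFP substrate, 25 µM final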
# Scp1 confirm = Scp-1 phosphatase inhibitors, retest, confirmation, biochemical, colorimetric, single concentration | shares compounds with Scp1 inh | recombinant SCP-1 catalytic domain, phosphate release, malachite green absorbance | inhibition, % at 20 µM | 2,500 tested, 61% active | AID 540281, 2011;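 note: plate controls were DMSO with enzyme for no effect and buffer wells lacking enzyme for full effect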
# MG interference = colorimetric readout interference by compounds, confirmation, artefact control for Scp-1 inhibitor project, biochemical, single concentration. shares compounds with Scp1 inh. Colorimetric interference counterscreen, malachite green absorbance 630 nm. apparent inhibition (interference), % at 20 µM. 2,500 tested, under 10 active;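 note: compounds added after enzyme reaction finished so only phosphate colour detection is probed; plate controls were DMSO wells with completed Scp-1 reaction for no effect and substrate wells lacking enzyme for full effect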
# Scp-1 Tm shift = Scp-1 binding by thermal shift, confirmation, orthogonal assay for Scp-1 inhibitor project, biophysical, differential scanning fluorimetry; shares compounds with Scp1 inh; Recombinant SCP1, Sypro Orange thermal shift Tm; thermal shift relative to vanadate control, % at 40 µM; 1,500 tested, 25% active; AID 540329, 2011;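 active = substances whose mean melting-temperature shift, as a percentage of the reference inhibitor's shift, reaches about 5.3%, limit read from the data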;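 note: 0% = Tm of DMSO wells and 100% = Tm with sodium orthovanadate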
# * hit, by the source's call; / = no result given. Shown are actives, neighbours in structure and some others; about 1.9% of the full set was active somewhere.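 Rule for the calls, unless noted: active = inhibition of at least 30% at 20 µM; inactive = the rest.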
SMILES,Scp1 inh,LMPTP block,DNMT1 inh,SUMO1-SIM PPI,UBC9 SUMO inh,STEP block,Scp1 confirm,MG interference,others
O=C(Nc1ccc2c(c1)CCO2)Nc1nnc([C@H]2C[C@H](O)[C@@H](CO)O2)s1,/,0,12,-2,/,1,/,/,
CCOC(=O)CC1(C)OCC(C[N+]2(C)CCCCC2)O1 (stereo not drawn),93*,-1,-1,9,15,1,93*,-5,Scp-1 Tm shift=-20
COc1ccc(NC(=O)CSc2nc(-c3ccco3)nc3cc(=O)[nH]n23)cc1Cl,53*,9,6,5,17,14,25,-20,
Cc1cccc2c(N)c3c(nc12)CCCC3 (tested in a mixture with another compound),-3,1,6,-14,18,-2,/,/,
Cc1cc2c(NC(=O)CC(C)(C)CC(=O)O)cccc2nn1,52*,1,-16,-1,20,4,-8,-11,
Cn1c(NN)nc2c1c(=O)n(Cc1ccccc1)c(=O)n2C,68*,8,-5,-2,17,8,62*,5,Scp-1 Tm shift=9.4*
COc1ccc(NS(=O)(=O)c2cccc(C(=O)N/N=C/c3c(F)c(F)c(F)c(F)c3F)c2)cc1,75*,21,-4,-5,/,0,52*,-5,Scp-1 Tm shift=7.3*
O=C(Nc1ccc2c(c1)OCCO2)C1CCCN1S(=O)(=O)c1cccc2cccnc12 (stereo not drawn),57*,0,-6,-1,-13,-2,-16,-15,
CC(=O)c1ccc(C(=O)Nc2nnc(-c3ccc(Cl)cc3)o2)cc1,54*,7,2,16,-16,6,43*,-17,Scp-1 Tm shift=2
Cn1cccc1/C=N/NC(=O)c1ccn[nH]1,46,-1,-4,-1,-14,-3,/,/,
Cc1ccc2c(=O)cc(C(=O)NCCc3ccc(S(N)(=O)=O)cc3)oc2c1,95*,24,18,2,18,3,70*,-13,Scp-1 Tm shift=5
CC1(C(=O)NC2CCCCC2)CCC(=O)N1C1CCN(Cc2ccccc2)CC1 (stereo not drawn),/,-2,-3,6,/,-3,/,/,
O=C(N/N=C/c1ccc(OCc2ccccc2)cc1)c1ccncc1,-7,2,2,-10,12,-2,/,/,
O=C(O)c1ccc(Oc2ccc(S(=O)(=O)c3ccc(C(=O)O)c(C(=O)O)c3)cc2)cc1,54*,0,10,0,29,14,41*,-25,Scp-1 Tm shift=-10
CC(=O)Nc1ccc(N=Cc2nc(-c3ccc(C)cc3)oc2O)cc1,76*,6,-8,-13,14,2,16,-15,
COc1cc(CN2CCNC(=O)C2CC(=O)N(C)CCC2CCOCC2)cc(OC)c1 (stereo not drawn),10,0,-2,-1,0,5,/,/,
O=C(CCN1C(=O)/C(=C\c2ccccc2)SC1=S)Nc1ccc(C(=O)O)cc1,50,24,-1,-12,-2,10,/,/,
Cc1noc(C)c1C(=O)Nc1nnc(-c2ccccc2)s1,67*,-1,0,2,-7,6,-24,-22,
CC1CCN(C(=O)CCc2ccc(S(=O)(=O)NC(C)C)cc2)CC1,67*,-1,-1,-2,11,-3,-23,-21,
CC(OC(=O)C1=Cc2ccccc2OC1)C(=O)NC(C)(C)C (stereo not drawn),-13,-2,-1,-4,13,0,/,/,
COc1ccc(CNC(=O)Nc2nc(C(N)c3ccccc3)cs2)cc1 (stereo not drawn),/,3,-8,-4,/,-2,/,/,
Cc1cc(Cl)c(S(=O)(=O)NC(C(=O)O)C(C)C)cc1OCC(=O)NC1CCCCC1 (stereo not drawn),54*,-2,-3,3,10,1,43*,-15,Scp-1 Tm shift=0
CC(=O)c1ccc(NC(=O)C2CCN(S(=O)(=O)c3cccc4cccnc34)CC2)cc1,63*,0,4,0,-8,3,-17,-16,
Cc1cccc(NC(=S)NC(=O)/C=C/c2ccco2)n1,-9,1,3,-12,8,1,/,/,
CC(Oc1cccc(Cl)c1)C(=O)Nc1cc(=O)n(C)c(=O)n1C (stereo not drawn),-6,1,-1,3,6,-2,-9,-2,
SMILES,Scp1 inh,LMPTP block,DNMT1 inh,SUMO1-SIM PPI,UBC9 SUMO inh,STEP block,Scp1 confirm,MG interference,others
Cc1c(CCC(=O)O)c(=O)oc2cc(OCc3cccc(F)c3)ccc12,-5,1,0,12,10,4,/,/,
CCOC(=O)c1cc(C#N)c(SCC(=O)c2cc(C#N)c(SC)nc2C)[nH]c1=O,89*,2,-4,14,24,6,23,-12,
COc1cc2c(cc1NC(=O)CSc1nc3ccccc3[nH]1)oc1ccccc12,72*,9,31,3,-10,24,42*,1,Scp-1 Tm shift=-18
COc1cc(/C=N/NC(=O)c2cccc([N+](=O)[O-])c2)ccc1O,89*,-1,0,-15,-9,-5,-14,-13,
Cc1ccc(NC(=O)CCCCCC2NC(=O)NC2C)cc1 (stereo not drawn),-3,0,0,2,6,1,11,4,
Cc1ccc(NC(=O)N2CCC(NC(=O)c3cccc(C)c3)CC2)cc1,103*,1,7,-3,1,0,55*,-9,Scp-1 Tm shift=-7
O=C(CCc1nc2ccccc2c(=O)[nH]1)Nc1ccccc1N1CCCCC1,/,1,3,0,/,2,/,/,
CC1(C)CC(N2CCCC2)=CC(=[N+]2CCCC2)C1,100*,-1,-1,2,20,-2,92*,-11,Scp-1 Tm shift=-20
